Measured values reported in the RNAGym collection of RNA variant scans (doi:10.1126/science.aae0568).
Variants at the floor of the assay were thinned out.

B1: tRNA (parent)
chain: GUUCCGUUGGCGUAAUGGUAACGCGUCUCCCUCCUAAGGAGAAGACUGCGGGUUCGAGUCCCGUACGGAACG

Variants of: B1
Assay: yeast fitness relative to wild type (ratio to wild type); higher = fitter; tRNA-Arg(CCU), competitive growth, 37 C, YPD
Outline: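 Amplicons of the tRNA-Arg(CCU) gene were sequenced, 100-nucleotide paired-end, from the start population and from each end population of a pooled yeast competition. The competition, in six parallel replicates, lasted 24 hours in YPD at 37°C. Fitness relative to wild type was calculated from changes in genotype frequencies. Genotypes had to have ≥ 100 starting reads, and estimates < 0.5 were set to 0.5.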

Point of comparison: GUUCCGUUGGCGUAAUGGUAACGCGUCUCCCUCCUAAGGAGAAAACUGCGGAUUCGAGUCACGUACGGAACG [G44A G52A C61A], yeast fitness 0.565. Against it:
- GUUCAGUUGGCGUAAUGGUAACGCGUCUCCCUCAUAAGGAGAAGAUUGCGGGUUCGAGUCCCGUACGGAACG [C5A C34A C46U] — lower, 0.553
- GUUCCGUUGGCGUAAUGGUAACGCGUCUCCCUCCUAAGGAGACGACUGCGGGUUCGAGUCCCGCACGGAACG [A43C U64C] — higher, 0.997
- GUUCCGUUGGCGUAAUGGUAACGAGUCUCCAUCCUAAGGAGAAGACUGCGGGUUCGAGUCCCUGACGGAACG [C24A C31A G63U U64G] — lower, ≤ 0.5
- GUUCCGUUGGCGUAAUGGUAACGCGUGUCCCCCCUAAGGAGAAGACUGCGGGUUCGAGUCCCGUACGGAACG [C27G U32C] — higher, 0.935
- GUUCCGUUGGCGUAAUGGUAACGCGUCUCCCUCCUUAGGACAAGUCUGUGGGUUCGAGUUCCGUACGGAACG [A36U G41C A45U C49U C60U] — lower, ≤ 0.5
- GUUCCGUUGGCGUAAUGGUAACGCGUCUACCUCCUACGGAGCAGACUGCAGGUUCGAGUCCCGUACGGAACG [C29A A37C A42C G50A] — lower, ≤ 0.5
- GUUCCGUUGGCGUAAUGGUAACGCGUCUCCCUUCUAAAGAGAAGACUGUGGGUUCGAGUCACGUACGGAACG [C33U G38A C49U C61A] — lower, ≤ 0.5
- GUUCCGUUGGCGUAAUGGUAAGGCGUCUACCUCCUAAGGAGCAGACUGCGGGUUCGAGUCCCGUACGGAACG [C22G C29A A42C] — lower, 0.542
- GUUCCGUUGGCGUAAUGGUAAAGCGUCUCCCUCCUAAGGAGAAGACUGCGGGUUCGAGUCCUGUCCGGAACG [C22A C62U A65C] — higher, 0.663
- GUUCCGUUGGCGUUAUGGUAACGCGUCUCCCUCCUAAGGAGAAGACUGCGGGUUCGAGUCUCGUACGGAACG [A14U C61U] — higher, 0.591
- GUUUCGUUGGCGUAAUGGUAACGCGUCUCCCUACUAAGGAGAAGACUGCGGGUUCGAGUCUCGUACGGAACG [C4U C33A C61U] — higher, 0.597
- GUUCCGUUGGCGUAAUGGUAACGCGUCUCCAUCCAUAGGAGAAGACCGCGGGUUUGAGUCCCGUACGGAACG [C31A U35A A36U U47C C55U] — lower, 0.518
- GUUCGGUUGGCGUAAUGGUAGCGCGUCUCCCUCCUAAGGAGAAGUCUGCGGGUUCAAGUCCCGUACGGAACG [C5G A21G A45U G56A] — higher, 0.753
- GCUCCGUUGGCGUAAUGGUAACGCGUCUCUCUCCUCAGGAGAAGUCUGCCGGUUCGAGUCCCGUACGGAACG [U2C C30U A36C A45U G50C] — lower, ≤ 0.5
- GGUCCGUUGGCGUAAUGGUACCGCGUCUCCCUCCUAAGGAGAAGAGUGGGGGUUCGAGUCCCGUACGGAACG [U2G A21C C46G C49G] — lower, ≤ 0.5
- GUUCCGUUGGCGUAAUGGUAACGCGUCUCCCUCCUGAGGAGAAGACUGCGGGUUCGAGUACCGUACGGAGCG [A36G C60A A70G] — lower, ≤ 0.5
- GUUCCGUUGGCGUAAUGGUAACGCGUCUCCCUGCUAAGGAGAAGACAGCGGGUUCGAGUCACGUAUGGAACG [C33G U47A C61A C66U] — lower, ≤ 0.5
- GUUCCGUUGGCGUAAUGGUAACGGGUCUCUCUCUUAAGGAGAAGACUGCGGGUUCGAGUCCCGUACGGAACG [C24G C30U C34U] — lower, ≤ 0.5
- GUUCCGUUGCCGUAUUGGUAACGCGUCUGCCUCCUAAGGAGAAGAUUGCGCGUUCGAGUCCCGUACGGAACG [G10C A15U C29G C46U G51C] — lower, ≤ 0.5
- GUUCCGUUGGCGUAAUGGUAACGCGUGUACCUCCUAAGGAGAAGACUGCGGGUUGGAGUCCCGUACGGAACG [C27G C29A C55G] — lower, ≤ 0.5
- GUUCCGUUGGCGUACUGGUAACGCGUCUCACUCCUAAGGGGAAGACUGGGGGUAAGAGUCCCGUGCGGAUCG [A15C C30A A40G C49G U54A C55A A65G A70U] — lower, ≤ 0.5
- GUUCCGUUGGCGUAAUGGUAACGAGUCUCCCUCCUAAGGAGAACACUGCGGGUUCGAGACCCGUACGGAACG [C24A G44C U59A] — lower, ≤ 0.5
- GUUCCGUUAGCGUAAUGGUAACGCGUCUUCCUCCUAAGGAGAAGAUUGCGGGUUCGAGUCCCGUACGGAACG [G9A C29U C46U] — higher, 0.626
- GUUCCGUUGGCGUAAUGGUAACGCGUCUCACUCCUAAGGACAAGGCUGCGGGUUCGAGUCCCGUACCGAACG [C30A G41C A45G G67C] — lower, ≤ 0.5
- GUUCCGUUGGCGUAAUGGUAACGCGUCUCCCUCCUAAGGAGAAAACUGCGGGUUCGAGUCCCGUACGGAGCG [G44A A70G] — higher, 0.919
- GUUCCGAUGGCGUAAUGGGAACGCGUCUCCCUCCUAAGGAGAAGACUGCGGGUUCGAAUCCCGUACGGCACG [U7A U19G G58A A69C] — lower, 0.527
- GUUCCGUUGGCGUAAUGGUAACGCGUCUCCCUCCUAAGGAAAAGACUGCGGGUUUGAGUCCCGUACGGAACG [G41A C55U] — higher, 0.885
- GUUCCGUUGCCGUAGUGGUAACGCGUCUCCCUCCAAAGGAGAAAACUGCGGGUUCGAGUCACGCACGGAACG [G10C A15G U35A G44A C61A U64C] — lower, ≤ 0.5
- GUUCGGUUGGCGUAAUGGUAACGCGUCGCCCUCCUAAGGAGAAGACUGCGGGUUCGAGUCCCGUACGGAACG [C5G U28G] — higher, 0.699
- GUUCUGUUGGCGUAAUGGUAACGCGUCUCCGUCCUAAGGAGAAGACUCCGGGUUCGAAUCCCGUACGGAACG [C5U C31G G48C G58A] — lower, ≤ 0.5
- GUUCCGUUGGCGUAAUGGUAACGCGUCUCCCUCCGAAGGAGAUGACUGCGGGUUCGAGUCCCGUACGGAACG [U35G A43U] — higher, 0.707
- GUUCUGUUGGCGUAAUGGUAACGCGUCUCCCUCUUAAGGAGAAGACUGCGGGUUCGAGUCCCGUUCGGAACG [C5U C34U A65U] — the same, 0.565
- GUUCCGUUCGCGUAAUGGUAACGCGUCUUCCUCCUAAGGAGAAGACUGCGGGUUCGAGUCCCGUACGGAACG [G9C C29U] — higher, 0.674
- GUUCCGAUGGCGUAAUGGUAACGCGUCUCCCUCCUAAGGAGAAGGCUGCGGGUUCGAGUCACGUACGGAGCG [U7A A45G C61A A70G] — lower, ≤ 0.5
- GUUCCGUUGGCGUAAUGGUAACGCGUCUCCCUCCUAAGGAGAAGACUGCCGGUUCGUGUCACGUACGGAACG [G50C A57U C61A] — lower, ≤ 0.5
- GUUCCGUUGGCGUAAUGGUAACGCGUCUCCCUCCUAAGGAGAUGACUGCGGGUUCAAGUCCCGUACGGAACG [A43U G56A] — higher, 0.96
- GUUCCGUUGACGUAAUGGUACCGAGUCUCCCUCCUAAGGAGAAGACUGCGGGUUCGAGUCCCGUCCGCAACG [G10A A21C C24A A65C G68C] — lower, ≤ 0.5
